From article PMC7114156 (Antiviral Research, 2009)
Marks after values point to notes of the source that are not given here.

Columns and labels:
Vero cells = assay: Growth of uninfected Vero cells, MTS; type: cell-based, African Green monkey
Method in brief: (§1)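 Cells were plated in 96-well plates in medium holding serial dilutions of test compound, 1 nM to 10 μM, with DMSO ≤1% (v/v) final. Growth was read by MTS after 72 h at 37 °C: 2 h with reagent plus phenazine methosulfate, then A490. K and Imax came from a fit to a modified Hill equation. Vero cells are African Green monkey.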

[1] = tested on: activated primary B cells; assay: Growth of activated primary B cells, CTG; type: cell-based, human; details: read-out: CC50, host primary cell growth, 72 h
HPV-16 = assay: HPV DNA by qPCR in W12-20850 cells; type: cell-based
BJAB = assay: Growth of BJAB, MTS; type: cell-based, human; details: 72 h
Method in brief: as §1

[2] = Bone marrow toxicity assay, erythroid progenitors; type: cell-based; details: human, erythroid bone marrow progenitor cells
IM9 cells = assay: Apoptosis assay; type: cell-based, human; details: IM9, 20 h exposure
Method in brief: (§2)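 Apoptosis read as cytoplasmic histone-associated DNA fragments with a Cell Death Detection ELISA kit. Exposure was 20 h for IM9 and MT4 and 40 h for W12 and U937. A405 was read kinetically at 30 °C, and the rate per hour came from linear regression of the linear portion. A Fas-activating antibody was the positive control.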

U937 cells = assay: Apoptosis assay; type: cell-based, human; details: U937, 40 h exposure
Method in brief: as §2

W12 cells = assay: mRNA measurement by RT-qPCR in W12 cells; type: cell-based, human; details: W12 cells
Method in brief: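 RNA was taken 0, 24 and 48 h after adding test compound; W12 cells were grown in 75 cm² flasks and washed in chilled PBS. 546 Pathway Set genes were run in quadruplicate by RT-qPCR: 10 μl reactions, primers 900 nM, probes 100 nM final. Ct was normalised to GAPDH, with dCt = Ct(control) − Ct(treated) and a two-sided t-test. Fold change was F = 2^dCt where p ≤ 0.05.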

[3] = 10 nM, 24 h, not significantly different from 1

## O=C(N[C@@H]1CCCc2c1[nH]c1ccc(Cl)cc21)c1ccccn1 [GSK983, N-[(1R)-6-Chloro-2,3,4,9-tetrahydro-1H-carbazol-1-yl]-2-pyridinecarboxamide]
Vero cells; data not shown
  Outcome of growth inhibition over time: cytostasis
Vero cells; data of Fig. 3
  Imax, uninfected host cell growth, MTS: 37%
Vero cells; kidney epithelial, 72 h, 4 titrations
  Imax, Growth, MTS: 43 ± 1%
[1]
  CC50: > 10000 nM
HPV-16; HPV DNA qPCR in W12-20850 vs HKC
  Selectivity index: 12,000 ± 4,000
HPV-16; W12-20850, HPV type 16
  Imax, HPV DNA, qPCR: 85 ± 2%
HPV-16; W12-20850, read-out: K, HPV DNA, qPCR
  EC50: 3.3 ± 0.5 nM
HPV-16; W12 cells, at 100 nM GSK983, reduced from 460
  HPV copy number, expressed as HPV genomes per actin gene: 150 HPV genomes per actin gene
BJAB; B lymphoblast
  Imax, Growth, MTS: 84 ± 1.5%
BJAB; Homo sapiens, read-out: K, growth, MTS
  EC50: 9 ± 0.6 nM
[2]
  CC50: > 10000 nM
IM9 cells
  Apoptosis: induced apoptosis
U937 cells
  Apoptosis: apoptosis did not occur
W12 cells
  Expression of IFI6, IFI44 and IRF9: strongly induced
W12 cells; 10 nM, 24 h
  Fold increase due to GSK983, CPT1B mRNA: 2.2 fold
  Fold increase due to GSK983, IFI16 mRNA: 5.2 fold
  Fold increase due to GSK983, IFI44 mRNA: 2.9 fold
  Fold increase due to GSK983, IFIT1 mRNA: 2.6 fold
  Fold increase due to GSK983, ISG15 mRNA: 2.5 fold
  Fold increase due to GSK983, OAS2 mRNA: 2.1 fold
  Fold increase due to GSK983, OASL mRNA: 1.8 fold
  Fold increase due to GSK983, TNFSF10 mRNA: 3.7 fold
W12 cells; [3]
  Fold increase due to GSK983, CCL5 mRNA: 7.9 ^b fold
  Fold increase due to GSK983, COL10A1 mRNA: 0.8 ^b fold
  Fold increase due to GSK983, CSF2 mRNA: 1.5 ^b fold
  Fold increase due to GSK983, DCN mRNA: 1.5 ^b fold
  Fold increase due to GSK983, DMPK mRNA: 0.9 ^b fold
  Fold increase due to GSK983, ERN2 mRNA: 0.7 ^b fold
  Fold increase due to GSK983, FMOD mRNA: 1.0 ^b fold
  Fold increase due to GSK983, IFI6 mRNA: 1.1 ^b fold
  Fold increase due to GSK983, IL6 mRNA: 2.5 ^b fold
  Fold increase due to GSK983, IL8 mRNA: 1.8 ^b fold
  Fold increase due to GSK983, IRF9 mRNA: 1.0 ^b fold
  Fold increase due to GSK983, LIFR mRNA: 2.1 ^b fold
  Fold increase due to GSK983, LRP1 mRNA: 1.2 ^b fold
  Fold increase due to GSK983, NR1H3 mRNA: 0.6 ^b fold
  Fold increase due to GSK983, OAS1 mRNA: 1.1 ^b fold
  Fold increase due to GSK983, SNAP25 mRNA: 1.2 ^b fold
  Fold increase due to GSK983, TLR5 mRNA: 1.9 ^b fold
W12 cells; 10 nM, 48 h
  Fold increase due to GSK983, CCL5 mRNA: 41.5 fold
  Fold increase due to GSK983, CEL mRNA: 14.1 fold
  Fold increase due to GSK983, COL10A1 mRNA: 2.0 fold
  Fold increase due to GSK983, CPT1B mRNA: 2.2 fold
  Fold increase due to GSK983, CSF2 mRNA: 1.7 fold
  Fold increase due to GSK983, DCN mRNA: 2.1 fold
  Fold increase due to GSK983, DMPK mRNA: 2.1 fold
  Fold increase due to GSK983, ERN2 mRNA: 2.6 fold
  Fold increase due to GSK983, FMOD mRNA: 1.5 fold
  Fold increase due to GSK983, IFI6 mRNA: 2.2 fold
  Fold increase due to GSK983, IFI16 mRNA: 1.6 fold
  Fold increase due to GSK983, IFI44 mRNA: 2.7 fold
  Fold increase due to GSK983, IFIT1 mRNA: 2.0 fold
  Fold increase due to GSK983, IL6 mRNA: 1.8 fold
  Fold increase due to GSK983, IL8 mRNA: 1.4 fold
  Fold increase due to GSK983, IRF3 mRNA: 1.3 fold
  Fold increase due to GSK983, ISG15 mRNA: 3.0 fold
  Fold increase due to GSK983, LIFR mRNA: 1.5 fold
  Fold increase due to GSK983, LRP1 mRNA: 3.5 fold
  Fold increase due to GSK983, NR1H3 mRNA: 1.8 fold
